Data: PubChem BioAssay AID624399 (The Scripps Research Institute Molecular Screening Center, 2012)
Active and inactive are the calls of the source.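 The calls were made as follows: active = increase in reporter activity of 20% or more; inactive = increase below 20%, or a negative response.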

Tested on: BG1Luc4E2 cells, ERE-luciferase luminescence, 24 h
Assay: activators of ER-driven luciferase reporter, late-stage follow-up, counter-screen for AHR activator project, BG1Luc4E2 ovarian carcinoma cells, luminescence (AID 624399)
Conditions: at 10 µM; stronger effect = higher value
Summary of the method: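 Assay system: BG1Luc4E2 cells, firefly luciferase reporter under two synthetic EREs; Controls: 17β-estradiol at 1 nM as positive control; Measured by: firefly luciferase luminescence measured after cell lysis; Evaluation: maximum % reporter activation; Timing: 24 h compound exposure at 37 °C after 5-day depletion; Compound: single test concentration of 10 µM per compound.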

| Compound | activation |
| --- | --- |
| Nc1nc(Cl)cc(Nc2ccc(Oc3ccccc3)cc2)n1 | 3.3% (inactive) |
| Cc1ccc(-c2cc(-c3ccc(Cl)cc3)n[nH]2)c(O)c1 | 3.2% (inactive) |
| COc1ccc(Nc2cc(Cl)nc(N)n2)cc1OC | 13.6% (inactive) |
| COc1ccc(Cl)cc1NC(=O)c1ccc(C(=O)Nc2cc(Cl)ccc2OC)nc1 | -3.6% (inactive) |
| COc1ccc(O)c(-c2cc(-c3cccs3)[nH]n2)c1 | -3% (inactive) |
| CCOc1ccccc1NC(=O)c1ccc(C(=O)Nc2ccccc2OCC)nc1 | -2.8% (inactive) |
| COc1ccc(-c2cc(-c3ccc(C)cc3O)[nH]n2)cc1 | -7.2% (inactive) |
| Cc1cc(Br)cc(C)c1Nc1ccnc(Nc2ccc(C#N)cc2)n1 | -3.5% (inactive) |
| O=C(CSc1nc2ccccc2s1)Nc1ccc(Cl)cn1 | -2% (inactive) |
| Nc1nc(Cl)cc(Nc2ccccc2F)n1 | -0.9% (inactive) |
| Cc1ccc(-c2cc(-c3cccc(F)c3)n[nH]2)c(O)c1 | 3.8% (inactive) |
| O=C(CSc1nc(-c2ccc(F)cc2)cs1)Nc1ccccn1 | 1% (inactive) |
| Cc1csc(SCC(=O)Nc2ccccn2)n1 | -2.6% (inactive) |
| Cc1cccc(C)c1NC(=O)c1ccc(C(=O)Nc2c(C)cccc2C)nc1 | -5.1% (inactive) |
| CCOC(=O)c1c(C)nn(-c2cc(Cl)ccc2Cl)c1C | -3.3% (inactive) |
| Cc1cc(Nc2ccc(F)cc2)nc(N)n1 | -2.7% (inactive) |
| COc1ccc(Nc2cc(Cl)nc(N)n2)cc1 | 2.2% (inactive) |
| Cc1ccc(-c2cc(-c3ccc(F)cc3)n[nH]2)c(O)c1 | 5.8% (inactive) |
| Cc1cccc(NC(=O)c2cc(-c3ccc(C)cc3O)n[nH]2)c1 | 1.8% (inactive) |
| O=C(CSc1nc2ccccc2s1)Nc1ccccn1 | -1% (inactive) |
| Cc1ccnc(NC(=O)CSc2nc3ccccc3s2)c1 | -3.7% (inactive) |
| CN(Cc1cc(-c2cccs2)n[nH]1)Cc1coc2ccccc2c1=O | -2.6% (inactive) |
| Cc1ccc(NC(=O)c2ccc(C(=O)Nc3ccc(C)cc3C)nc2)c(C)c1 | -1.6% (inactive) |
| COc1ccc(NC(=O)c2ccc(C(=O)Nc3ccc(OC)cc3OC)nc2)c(OC)c1 | -0.5% (inactive) |
| Cc1ccc(O)c(-c2cc(-c3ccccc3Cl)[nH]n2)c1 | 11.6% (inactive) |
